The text below walks through data of ChEMBL document CHEMBL4680134, “Structural optimization of natural product nordihydroguaretic acid to discover novel analogues as AcrB inhibitors” (Eur J Med Chem, 2020).

The structures appear in SMILES notation.

Series [1] in a line: Growth inhibition of Escherichia coli BW25113 expressing AcrB at 512 ug/ml after 18 hrs by broth microdilution assay. Particulars: dose 512 µg/ml. The gist of the method:
(§1)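 MIC determined by 96-well broth microdilution in E. coli BW25113 expressing AcrB ((+)AcrB) and an isogenic acrB-deleted strain ((-)AcrB). Used to set the compound concentrations for synergy testing that produce no direct antibacterial effect.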
For orientation: In broth dilution the organism is exposed to a series of concentrations in liquid medium.

Series [2] in a line: Growth inhibition of Escherichia coli harboring AcrB deletion mutant at 64 ug/ml after 18 hrs by broth microdilution assay. To be noted: dose 64 µg/ml. A digest of the protocol:
as §1

For series [3], the target named is T1, Multidrug efflux pump subunit AcrB (Escherichia coli (strain K12)) (UniProt P31224).
T1 sequence (whole entry): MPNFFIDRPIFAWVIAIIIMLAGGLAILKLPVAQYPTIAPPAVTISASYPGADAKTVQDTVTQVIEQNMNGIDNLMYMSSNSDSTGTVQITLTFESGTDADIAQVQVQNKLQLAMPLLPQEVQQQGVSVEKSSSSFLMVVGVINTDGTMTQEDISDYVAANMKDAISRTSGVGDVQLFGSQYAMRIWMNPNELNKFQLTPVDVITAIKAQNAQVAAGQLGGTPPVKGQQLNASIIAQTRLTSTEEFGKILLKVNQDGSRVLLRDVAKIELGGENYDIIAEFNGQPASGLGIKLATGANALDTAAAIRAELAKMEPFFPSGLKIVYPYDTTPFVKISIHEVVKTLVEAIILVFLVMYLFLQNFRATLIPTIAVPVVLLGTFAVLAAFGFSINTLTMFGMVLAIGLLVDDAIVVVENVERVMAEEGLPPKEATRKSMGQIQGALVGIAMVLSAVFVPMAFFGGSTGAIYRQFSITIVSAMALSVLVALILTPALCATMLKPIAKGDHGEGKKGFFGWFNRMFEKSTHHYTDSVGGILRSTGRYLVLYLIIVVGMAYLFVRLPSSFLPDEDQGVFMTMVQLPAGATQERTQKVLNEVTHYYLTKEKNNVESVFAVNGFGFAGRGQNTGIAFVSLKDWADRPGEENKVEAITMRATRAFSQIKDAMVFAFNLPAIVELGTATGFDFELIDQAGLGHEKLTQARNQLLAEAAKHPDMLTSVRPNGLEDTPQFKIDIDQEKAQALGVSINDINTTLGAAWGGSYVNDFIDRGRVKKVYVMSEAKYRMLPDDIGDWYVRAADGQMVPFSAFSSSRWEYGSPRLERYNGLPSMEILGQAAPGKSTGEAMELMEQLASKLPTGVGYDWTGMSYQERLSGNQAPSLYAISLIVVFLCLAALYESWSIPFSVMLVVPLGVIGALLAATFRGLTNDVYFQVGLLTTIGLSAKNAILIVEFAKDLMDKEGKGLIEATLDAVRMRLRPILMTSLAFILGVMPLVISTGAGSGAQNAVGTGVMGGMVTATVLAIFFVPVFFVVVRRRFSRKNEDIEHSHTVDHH
The series is described as follows: Inhibition of AcrB in Escherichia coli BW25113 assessed as potentiation of chloramphenicol induced antibacterial activity by measuring chloramphenicol MIC at 32 ug/ml measured after 18 hrs by checkerboard titration method (reference value: 8 ug/ml). To be noted: dose 32.0 µg/ml.

The target in series [4] is T1, Multidrug efflux pump subunit AcrB (Escherichia coli (strain K12)). The series is described as follows: Inhibition of AcrB in Escherichia coli BW25113 assessed as potentiation of chloramphenicol induced antibacterial activity by measuring chloramphenicol MIC at 64 ug/ml measured after 18 hrs by checkerboard titration method (reference value: 8 ug/ml). To be noted: dose 64.0 µg/ml.

The target is the same in series [5]. The series is described as follows: Inhibition of AcrB in Escherichia coli BW25113 assessed as potentiation of chloramphenicol induced antibacterial activity by measuring chloramphenicol MIC at 128 ug/ml measured after 18 hrs by checkerboard titration method (reference value: 8 ug/ml). Particulars: dose 128.0 µg/ml.
For series [6] the target is unchanged. The series is described as follows: Inhibition of AcrB in Escherichia coli BW25113 assessed as potentiation of erythromycin induced antibacterial activity by measuring erythromycin MIC at 16 ug/ml measured after 18 hrs by checkerboard titration method (reference value: 64 ug/ml). To be noted: dose 16.0 µg/ml.
Series [7] shares this target. Kind of series: Inhibition of AcrB in Escherichia coli BW25113 assessed as potentiation of erythromycin induced antibacterial activity by measuring erythromycin MIC at 32 ug/ml measured after 18 hrs by checkerboard titration method (reference value: 64 ug/ml). To be noted: dose 32.0 µg/ml.
The target is the same in series [8]. Kind of series: Inhibition of AcrB in Escherichia coli BW25113 assessed as potentiation of erythromycin induced antibacterial activity by measuring erythromycin MIC at 64 ug/ml measured after 18 hrs by checkerboard titration method (reference value: 64 ug/ml). To be noted: dose 64.0 µg/ml.
Series [9] shares this target. The series is described as follows: Inhibition of AcrB in Escherichia coli BW25113 assessed as potentiation of tetraphenylphosphonium induced antibacterial activity by measuring tetraphenylphosphonium MIC at 32 ug/ml measured after 18 hrs by checkerboard titration method (reference value: 1024 ug/ml). Particulars: dose 32.0 µg/ml.
For series [10] the target is unchanged. Kind of series: Inhibition of AcrB in Escherichia coli BW25113 assessed as potentiation of tetraphenylphosphonium induced antibacterial activity by measuring tetraphenylphosphonium MIC at 64 ug/ml measured after 18 hrs by checkerboard titration method (reference value: 1024 ug/ml). Particulars: dose 64.0 µg/ml.
The target is the same in series [11]. Kind of series: Inhibition of AcrB in Escherichia coli BW25113 assessed as potentiation of tetraphenylphosphonium induced antibacterial activity by measuring tetraphenylphosphonium MIC at 128 ug/ml measured after 18 hrs by checkerboard titration method (reference value: 1024 ug/ml). To be noted: dose 128.0 µg/ml.
The target is the same in series [12]. The series is described as follows: Inhibition of AcrB in Escherichia coli BW25113 assessed as potentiation of levofloxacin induced antibacterial activity by measuring levofloxacin MIC at 32 ug/ml measured after 18 hrs by checkerboard titration method (reference value: 0.06 ug/ml). To be noted: dose 32.0 µg/ml.
For series [13] the target is unchanged. Kind of series: Inhibition of AcrB in Escherichia coli BW25113 assessed as potentiation of levofloxacin induced antibacterial activity by measuring levofloxacin MIC at 64 ug/ml measured after 18 hrs by checkerboard titration method (reference value: 0.06 ug/ml). To be noted: dose 64.0 µg/ml.
The target is the same in series [14]. Kind of series: Inhibition of AcrB in Escherichia coli BW25113 assessed as potentiation of levofloxacin induced antibacterial activity by measuring levofloxacin MIC at 128 ug/ml measured after 18 hrs by checkerboard titration method (reference value: 0.06 ug/ml). To be noted: dose 128.0 µg/ml.
Series [15] shares this target. The series is described as follows: Inhibition of AcrB in Escherichia coli BW25113 assessed as potentiation of rifampicin induced antibacterial activity by measuring rifampicin MIC at 32 ug/ml measured after 18 hrs by checkerboard titration method (reference value: 16 ug/ml). To be noted: dose 32.0 µg/ml.
For series [16] the target is unchanged. Kind of series: Inhibition of AcrB in Escherichia coli BW25113 assessed as potentiation of rifampicin induced antibacterial activity by measuring rifampicin MIC at 64 ug/ml measured after 18 hrs by checkerboard titration method (reference value: 16 ug/ml). To be noted: dose 64.0 µg/ml.
Series [17] has the same target. Kind of series: Inhibition of AcrB in Escherichia coli BW25113 assessed as potentiation of rifampicin induced antibacterial activity by measuring rifampicin MIC at 128 ug/ml measured after 18 hrs by checkerboard titration method (reference value: 16 ug/ml). Particulars: dose 128.0 µg/ml.

For `Oc1ccc(CCCCc2ccc(O)c(O)c2)cc1O`, the “growth inhibition (GI)” value in series [1] and in [2] was “Non-Toxic” throughout. For the same compound, the MIC in series [3] was found to be 8 µg/mL; in series [4] it was 8 µg/mL; in series [5], 8 µg/mL; in series [6], 64 µg/mL; in series [7] it was 64 µg/mL; in series [8] it was 64 µg/mL. In addition, the MIC was determined as 1020 µg/mL in series [9]; 512 µg/mL in series [10]; 512 µg/mL in [11]; 0.06 µg/mL in [12]; 0.06 µg/mL in [13]; 0.06 µg/mL in series [14]. Besides, the MIC in series [15], in series [16] and in series [17] was 16 µg/mL throughout.

For `Oc1ccc(CCCCc2cc(O)c(O)c(O)c2)cc1O`, the “growth inhibition (GI)” value in series [1] and in series [2] was “Non-Toxic” each time. Besides, the MIC in [3] was 8 µg/mL; in series [4], 8 µg/mL; in series [5], 8 µg/mL; in series [6] it was 64 µg/mL; in series [7] it was 64 µg/mL; in series [8], 32 µg/mL. The MIC in series [9] came to 512 µg/mL; in series [10], 512 µg/mL; in series [11], 256 µg/mL; in series [12] it was 0.06 µg/mL; in series [13], 0.06 µg/mL; in [14] it was 0.06 µg/mL. Also, the MIC in series [15], in [16] and in series [17] was 16 µg/mL each time.

Take `Oc1ccc(CCCCc2ccccc2O)cc1O`: the “growth inhibition (GI)” value in series [1] and in [2] was “Non-Toxic” in each case. The MIC in series [3] came out at 4 µg/mL; in [4], 4 µg/mL; in series [5], 4 µg/mL; in [6], 64 µg/mL; in series [7] it was 64 µg/mL; in series [8], 64 µg/mL. Moreover, the MIC came out at 512 µg/mL in series [9]; 512 µg/mL in [10]; 512 µg/mL in [11]; 0.06 µg/mL in [12]; 0.06 µg/mL in series [13]; 0.06 µg/mL in series [14]. Also, the MIC in series [15], in series [16] and in series [17] was 16 µg/mL in each case.

As to `Oc1ccc(CCCCc2ccc(Br)cc2)cc1O`, the “growth inhibition (GI)” value in [1] and in series [2] was “Non-Toxic” throughout. Besides, the MIC in series [3] was 8 µg/mL; in series [4], 8 µg/mL; in series [5] it was 8 µg/mL; in series [6], 64 µg/mL; in series [7], 64 µg/mL; in series [8] it was 64 µg/mL. Further, the MIC in series [9] turned out to be 1020 µg/mL; in series [10], 512 µg/mL; in [11], 512 µg/mL; in [12], 0.06 µg/mL; in [13], 0.06 µg/mL; in series [14], 0.06 µg/mL. Besides, the MIC in series [15], in series [16] and in series [17] was 16 µg/mL in each case.

As for `Nc1ccc(C(=O)NCCc2ccc(O)c(O)c2)cc1`, the “growth inhibition (GI)” value in series [1] and in series [2] was “Non-Toxic” each time. The MIC was found to be 4 µg/mL in [3]; 4 µg/mL in series [4]; 2 µg/mL in series [5]; 64 µg/mL in [6]; 32 µg/mL in series [7]; 32 µg/mL in series [8]. In addition, the MIC in [9] turned out to be 1020 µg/mL; in [10] it was 1020 µg/mL; in series [11], 512 µg/mL; in series [12], 0.06 µg/mL; in series [13] it was 0.06 µg/mL; in series [14], 0.06 µg/mL. In addition, the MIC in series [15], in series [16] and in series [17] was 16 µg/mL each time.

On to `C[C@H](Cc1ccc(O)c(O)c1)[C@@H](C)Cc1ccc(O)c(O)c1` [MASOPROCOL], for which the MIC in series [3] is 8 µg/mL; in series [4], 8 µg/mL; in series [5], 4 µg/mL; in [7], 64 µg/mL; in series [8], 64 µg/mL; in [9] it was 1020 µg/mL. In addition, the MIC in [10] worked out at 1020 µg/mL; in series [11], 128 µg/mL; in series [12], 0.06 µg/mL; in series [13], 0.03 µg/mL; in series [14], 0.03 µg/mL; in series [15] it was 16 µg/mL. In addition, the MIC in series [16] and in series [17] was 16 µg/mL throughout.

For the compound `Cc1ccc(C(=O)NCCc2ccc(O)c(O)c2)cc1`, the MIC in series [3] came to 8 µg/mL; in series [6] it was 32 µg/mL; in series [7], 16 µg/mL; in series [9] it was 1020 µg/mL; in series [12] it was 0.06 µg/mL; in [15], 16 µg/mL. Also, the MIC in series [16] and in series [17] was 16 µg/mL throughout.

Turning to `Oc1ccc(CCCCCc2ccc(O)c(O)c2)cc1O`, the “growth inhibition (GI)” value in series [1] is listed as “Non-Toxic”. Besides, the MIC in series [3] turned out to be 8 µg/mL; in series [4], 8 µg/mL; in series [5], 8 µg/mL; in [6], 64 µg/mL; in [7], 64 µg/mL; in series [8], 64 µg/mL. The MIC in series [9] came out at 1020 µg/mL; in [10], 1020 µg/mL; in [11], 512 µg/mL; in [12] it was 0.06 µg/mL; in series [13], 0.06 µg/mL; in series [14], 0.06 µg/mL. The MIC in [15], in series [16] and in series [17] was 16 µg/mL in each case.
